Screens: PubChem BioAssay, several laboratories
This is a sample that favours compounds with a hit; in the whole collection about 4.1% have one here.
KCNK3 block: human KCNK3 channel inhibition, primary screen; O14649; CHO-KCNK3 thallium flux, FluxOR fluorescence; stronger effect = lower value; B-score at 10 µM; actives 0.84% (n = 340,000); AID 602410;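 active = B-score under library mean minus 4 SD, starting fluorescence ratio at most library mean plus 5 SD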;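 also: more negative B-score means stronger inhibition of thallium flux through KCNK3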
Target sequence (O14649 whole entry, looked up): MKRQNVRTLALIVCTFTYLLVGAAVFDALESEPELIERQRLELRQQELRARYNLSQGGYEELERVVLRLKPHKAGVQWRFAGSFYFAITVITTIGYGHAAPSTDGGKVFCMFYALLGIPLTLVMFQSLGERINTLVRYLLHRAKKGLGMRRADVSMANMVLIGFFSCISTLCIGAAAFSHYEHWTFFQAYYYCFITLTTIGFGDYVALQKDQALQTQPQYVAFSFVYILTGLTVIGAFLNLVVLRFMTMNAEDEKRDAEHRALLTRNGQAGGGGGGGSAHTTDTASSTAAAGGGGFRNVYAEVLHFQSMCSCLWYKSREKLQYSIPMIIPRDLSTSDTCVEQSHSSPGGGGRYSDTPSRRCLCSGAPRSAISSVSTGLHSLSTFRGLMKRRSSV
KCNK9 inh: blocks the human KCNK9 two-pore domain potassium channel. HEK293 KCNK9, FluxOR thallium flux fluorescence; stronger effect = lower value. AID 488922. B-score at 10 µM. actives 1.2% (n = 310,000). Q9NPC2;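 active = ratio B-score over 3 SD below the library mean, with starting fluorescence within 5 SD of its mean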;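 also: negative B-score means less thallium flux so channel inhibition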
Target sequence (Q9NPC2 whole entry, looked up, the tested form may be a part): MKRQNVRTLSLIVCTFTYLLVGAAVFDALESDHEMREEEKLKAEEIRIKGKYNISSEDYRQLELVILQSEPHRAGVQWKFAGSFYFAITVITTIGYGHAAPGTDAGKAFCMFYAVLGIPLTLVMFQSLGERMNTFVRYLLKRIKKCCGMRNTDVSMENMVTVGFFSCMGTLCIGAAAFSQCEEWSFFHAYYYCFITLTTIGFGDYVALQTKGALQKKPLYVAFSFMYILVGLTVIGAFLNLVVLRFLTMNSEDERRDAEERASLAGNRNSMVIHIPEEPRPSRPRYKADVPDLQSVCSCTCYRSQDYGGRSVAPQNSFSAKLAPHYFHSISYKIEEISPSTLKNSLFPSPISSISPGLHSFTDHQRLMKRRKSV
KCNQ1 pot: potentiators or activators of human KCNQ1 potassium channel; actives 0.35% (n = 310,000); CHO-K1 KCNQ1, thallium flux FluxOR fluorescence; stronger effect = higher value; AID 2648; P51787; B-score at 10 µM;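 active = fluorescence ratio B-score, a plate-corrected score, at least three library SD, with initial intensity B-score within 5 SD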
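Assay system: CHO-K1 cells stably expressing KCNQ1. Medium: assay buffer for compound exposure, DMSO matched across wells. Timing: 37 °C overnight plating, 90-min dark dye load, 20-min compound pretreatment. Signal: kinetic FluxOR fluorescence, 10 s baseline plus 110 s post-stimulus.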
Cl transport mod: modulates chloride dependent transport by human KCC2; Q9H2X9; KCC2 cells, thallium flux FluoZin-2 fluorescence; B-score of Tl+ flux slope (higher = more flux/activation; lower = inhibition) at 10 µM; actives 2.2% (n = 190,000); AID 1456;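 active = thallium flux slope and its plate-corrected score both differing from the plate sample mean at a set confidence after two filtering rounds, in either direction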;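 also: slope of fluorescence scaled to starting intensity during 10 to 20 s after thallium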
hERG rescue: shields human hERG channel from block by proarrhythmic agents | Q12809 | CHO-hERG, FluxOR thallium flux, dofetilide IC70 present | actives 0.51% (n = 310,000) | AID 1511 | activation (rescue from dofetilide block), less the hit threshold, % at 10 µM;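 active = activation above the mean of controls blocked by dofetilide plus 5 SD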;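 also: thallium influx through hERG after potassium depolarization seen as dye fluorescence rise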
KCNQ1 block: human KCNQ1 channel inhibition | P51787 | actives 1.3% (n = 310,000) | CHO-K1 KCNQ1, FluxOR thallium flux fluorescence; stronger effect = higher value | B-score at 10 µM | AID 2642;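 active = compounds whose thallium flux B-score, printed positive for inhibition, exceeds three library SD while starting fluorescence stays within three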;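 also: channel opened by potassium depolarization with thallium stimulus after 20 min compound exposure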
KCC2 secondary: KCC2 (human) modulation, secondary assay. shares compounds with Cl transport mod. HEK293-KCC2, thallium flux, FluoZin2 fluorescence; stronger effect = higher value. normalised thallium flux (F/F0 slope) at 10 µM. actives 15% (n = 3,700);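 active = thallium flux slope above the same plate's solvent-only control mean plus 3 SD; inconclusive = the two replicate wells disagree; inactive = no significant difference from solvent-only control wells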
KCC2 bumet counter: thallium flux persisting under bumetanide in KCC2 cells, counter-screen secondary assay; normalized thallium flux at 10 µM; AID 1714; HEK293-KCC2 + bumetanide/ouabain, thallium flux FluoZin2; stronger effect = higher value; shares compounds with Cl transport mod; actives 49% (n = 3,700);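 active = thallium entry rate above the same plate's blocked-transporter control wells by more than 3 SD; inconclusive = the two repeat wells disagree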;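 also: raw slope of fluorescence over initial fluorescence between 10 and 20 s after thallium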
KCC2 sec2: KCC2 (human) modulation, second secondary assay; normalized thallium flux at 10 µM; HEK293-KCC2, thallium flux FluoZin2 fluorescence; actives lie on both sides; F/F0 rise rate, 10–20 s post-thallium; shares compounds with Cl transport mod; actives 23% (n = 3,700);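 active = thallium flux slope more than 3 SD above or below the plate's solvent-only control mean, mostly below; inconclusive = the two repeat wells disagreed; inactive = no significant shift from solvent-only controls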;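 also: raw slope with 0.1% DMSO as baseline and bumetanide as block control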
HEK counter1: parental HEK flux effect, counter-screen; shares compounds with Cl transport mod; HEK293 parental cells, thallium flux FluoZin2, ouabain; baseline-ratio fluorescence slope, 10–20 s after thallium; thallium flux rate (normalised fluorescence) at 10 µM; actives 46% (n = 3,700);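 active = thallium flux rate significantly above the same plate's solvent-only control wells, beyond their mean plus 3 SD; inconclusive = the two replicate wells gave conflicting results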
KCC2 retest ouab: modulates human KCC2 on retest with ouabain; AID 1717; actives 48% (n = 3,700); shares compounds with Cl transport mod; raw Tl+ flux slope (below DMSO = inhibition, above = activation) at 10 µM; HEK293-KCC2, thallium flux FluoZin2 fluorescence; bidirectional: low = inhibitor, high = activator;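 active = thallium flux slope beyond 3 SD from same-plate DMSO control mean in most replicates, usually higher, sometimes lower; inconclusive = repeat tests gave conflicting results; inactive = no significant difference from controls in most replicates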;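 also: slope of initial-normalized fluorescence between seconds 10 and 20 after thallium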
HEK counter2: parental HEK flux effect, counter-screen 2; thallium flux slope at 10 µM; actives 33% (n = 3,700); HEK293 parental, thallium flux FluoZin-2 fluorescence slope; shares compounds with Cl transport mod;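 active = thallium flux slope above the same plate's solvent-control mean plus 3 SD in both duplicate wells; inconclusive = duplicate wells that disagreed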;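 also: run without ouabain in cells lacking the KCC2 cotransporter; slope of fluorescence scaled to its starting value between 10 and 20 s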
Starred values were filed as active, the others as inactive; i = inactive; ? = inconclusive; nt = not tested or not shown.

SMILES	KCNK3 block	KCNK9 inh	KCNQ1 pot	Cl transport mod	hERG rescue	KCNQ1 block	others
CC(C)NS(=O)(=O)c1ccc(OCC(=O)N2CCN(Cc3ccccc3)CC2)cc1	i	i	i	-1.4	-7	i
CC1C(=O)OC2CCN3CC4OC4(COC(=O)C(C)(O)C1(C)O)C23 (centres undefined)	i	nt	nt	nt	nt	nt
Nc1ccc(-c2ccc(N)cc2)cc1	i	nt	nt	nt	nt	nt
Nc1ccccc1C(=O)OCC(=O)N1CCc2ccccc21	i	i	i	nt	-3	i	KCC2 secondary=0.0062;KCC2 bumet counter=?;KCC2 sec2=0.03;HEK counter1=?;KCC2 retest ouab=0.013*;HEK counter2=0.011
O=c1[nH]c(=S)[nH]c(O)c1N=Nc1ccc(S(=O)(=O)N2CCc3ccccc32)cc1	i	i	i	-0.11	13*	i
COc1cc2c(cc1OC)-c1c(OC)c(OC)cc3c1[C@H](C2)[N+](C)(C)CC3	i	i	i	3.1*	-4	i	KCC2 secondary=0.0075;KCC2 bumet counter=?;KCC2 sec2=0.029;HEK counter1=0.0076;KCC2 retest ouab=0.018;HEK counter2=0.011
CCOc1ccc(N2C(=O)/C(=C\c3cccs3)C(=O)NC2=S)cc1	nt	i	i	0.98	-12	i
O=c1[nH]c(=S)[nH]c(O)c1N=Nc1ccc(SC(F)F)cc1	i	i	i	42*	-4	i	KCC2 secondary=0.008;KCC2 bumet counter=0.072*;KCC2 sec2=?;HEK counter1=0.041*;KCC2 retest ouab=0.087*;HEK counter2=0.012*
COC(=O)C(C)Oc1cc(C)cc2oc(=O)c3c(c12)CCCC3 (centres undefined)	-9.2*	i	i	nt	-6	i
CCN(CC)c1ccc(C=C2C(=O)N(C)C(=S)N(C)C2=O)o1	i	i	i	-3	3	i
O=c1[nH]c(=S)[nH]c(O)c1N=Nc1ccc(OC(F)F)cc1	i	i	i	42*	-7	i	KCC2 secondary=?;KCC2 bumet counter=0.073*;KCC2 sec2=0.035;HEK counter1=0.011*;KCC2 retest ouab=0.069*;HEK counter2=0.011
O=C1NC(=O)C2(Cc3c(nc4ccccn4c3=O)N3CCCCCC32)C(=O)N1Cc1ccccc1 (centres undefined)	i	nt	nt	-4*	nt	nt	KCC2 secondary=0.0063;KCC2 bumet counter=0.0051;KCC2 sec2=?;HEK counter1=0.0051*;KCC2 retest ouab=0.016*;HEK counter2=0.0085
O=C1CC23c4ccccc4N4C(=O)CC5OCC=C6CN1C2CC6C5C43 (centres undefined)	i	nt	nt	nt	nt	nt
Cc1ccccc1N1C(=O)NC(=O)/C(=C\c2cc(Br)c(N3CCOCC3)o2)C1=O	i	i	i	i	-7	i
O=[N+]([O-])c1ccc(-[n+]2c(-c3ccccc3)cc(-c3ccccc3)cc2-c2ccccc2)cc1	i	i	i	nt	-10	i
O=c1c2ccccc2[nH]c(=S)n1-c1ccc(Br)cc1	i	i	i	20*	-8	i	KCC2 secondary=0.0064;KCC2 bumet counter=0.041*;KCC2 sec2=0.042*;HEK counter1=0.028*;KCC2 retest ouab=0.044*;HEK counter2=0.027*
O=c1c2cc(Br)ccc2[nH]c(=S)n1-c1ccccc1	i	i	i	20*	37*	i	KCC2 secondary=0.008;KCC2 bumet counter=0.027*;KCC2 sec2=0.042*;HEK counter1=0.022*;KCC2 retest ouab=0.033*;HEK counter2=0.023*
NC(Cc1ccc(O)cc1)C(=O)NN=Cc1ccc(N(CCCl)CCCl)cc1 (centres undefined)	i	nt	nt	nt	nt	nt
COc1cccc(-c2nc(CS(=O)CC(=O)N3CCC4(CC3)OCCO4)c(C)o2)c1 (centres undefined)	i	i	i	-5.5*	-10	i	KCC2 secondary=0.0071;KCC2 bumet counter=0.0046;KCC2 sec2=?;HEK counter1=0.0066;KCC2 retest ouab=0.017;HEK counter2=0.0097
CN[C@H]1C[C@H]2O[C@@](C)([C@H]1OC)n1c3ccccc3c3c4c(c5c6ccccc6n2c5c31)C(=O)NC4	nt	i	18*	-2.4	-10	i
O=C1N(CN2CCOCC2)c2ccccc2C1(O)c1c[nH]c2ccccc12 (centres undefined)	i	i	i	nt	-9	i	KCC2 secondary=0.0091;KCC2 bumet counter=?;KCC2 sec2=0.03;HEK counter1=0.0074;KCC2 retest ouab=0.021;HEK counter2=0.011
N#CC1=C(N)Oc2cc(O)ccc2C1c1ccc2c(c1)OCO2 (centres undefined)	i	-7.5*	i	-0.19	-11	i
C[CH2][Hg][S]c1ccccc1C(=O)O	i	nt	nt	nt	nt	nt
O=C1NC(=O)C(=Cc2ccc(-c3cc(Cl)ccc3[N+](=O)[O-])o2)C(=O)N1	i	i	i	0.16	24*	i
O=C(Nc1ccc(Br)cc1)N1C[C@H]2C[C@@H](C1)c1cccc(=O)n1C2	i	i	i	nt	-7	14*
SMILES	KCNK3 block	KCNK9 inh	KCNQ1 pot	Cl transport mod	hERG rescue	KCNQ1 block	others
CCCCCn1c(=O)c(C(=O)NCc2ccncc2)c(O)c2ccccc21	i	-7.9*	i	nt	-6	8*
O=C(c1cc2c(s1)-c1ccccc1OC2)N1CCC2(CC1)OCCO2	i	i	i	-4.1*	-15	i	KCC2 secondary=0.0072;KCC2 bumet counter=0.0052;KCC2 sec2=0.026*;HEK counter1=0.0078;KCC2 retest ouab=?;HEK counter2=0.012
O=[N+]([O-])c1ccc(N2CCCCCC2)c2ncccc12	i	-7.7*	i	0.036	-4	i
COc1ccc(CC2NCC(O)C2OC(C)=O)cc1 (centres undefined)	i	nt	nt	nt	nt	nt
CCOc1ccccc1CNCCc1ccc2c(c1)OCO2	i	i	i	nt	-8	i
CCC1(Cc2ccccc2)C(=O)NC(=S)N(C)C1=O (centres undefined)	i	nt	nt	nt	nt	nt
CCCCNC(=O)Nc1ccc(C(O)(C(=O)OC)C(F)(F)F)cc1 (centres undefined)	i	i	i	nt	-11	i
CCCCCn1c(=O)c(C(=O)Nc2cccc(C)n2)c(O)c2ccccc21	i	i	i	nt	-4	i
Cc1ccc(NP(=O)(Oc2ccccc2F)Oc2ccccc2F)cc1	i	i	i	nt	-13	6*
CC1(c2ccccc2)NCCN2C(=O)CSC21 (centres undefined)	i	i	i	-2.3	1	i	KCC2 secondary=0.0086;KCC2 bumet counter=0.0061;KCC2 sec2=0.035;HEK counter1=0.0045;KCC2 retest ouab=0.02;HEK counter2=0.011
COc1ccc(O)c(CN2CCCC(C(=O)c3sccc3C)C2)c1 (centres undefined)	i	i	i	-0.17	-27	i
O=C(c1cc(C(=O)NCc2ccccc2)c(=O)n(Cc2ccccc2)c1)c1cc(Br)ccc1O	i	i	i	-0.84	-8	6*
